Reference: ChEMBL document CHEMBL5058577, “EUbOPEN Chemogenomics Library 2 (Multiplex)” (2022)

Test system: U2OS
Assay: Multiplex assay against U2OS
Type: toxicity, cell-based
Conditions: human
Procedure, shortened: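 Live cells were stained at seeding with Hoechst33342, BioTracker Green Microtubule Cytoskeleton Dye, MitoTracker Red and Annexin V Alexa Fluor 680, then imaged on a CQ1 microscope at 37°C and 5% CO2 after compound addition. CellPathfinder machine-learning gating split cells into Hoechst high-intensity objects or normal cells. Normal cells were split into healthy, pyknosed or fragmented nuclei, and pyknosed cells into mitotic or apoptotic. Tubulin, mitochondrial-mass and membrane-permeability phenotypes are per cents of healthy-nucleus cells.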

[1] = 12 h, 1 µM, compound concentration 1 uM, replicate 1
[2] = 12 h, 1 µM, compound concentration 1 uM, replicate 2
[3] = 12 h, 10 µM, compound concentration 10 uM, replicate 1
[4] = 12 h, 10 µM, compound concentration 10 uM, replicate 2
[5] = 24 h, 1 µM, compound concentration 1 uM, replicate 1
[6] = 24 h, 1 µM, compound concentration 1 uM, replicate 2
[7] = 24 h, 10 µM, compound concentration 10 uM, replicate 1
[8] = 24 h, 10 µM, compound concentration 10 uM, replicate 2
[9] = 48 h, 1 µM, compound concentration 1 uM, replicate 1
[10] = 48 h, 1 µM, compound concentration 1 uM, replicate 2
[11] = 48 h, 10 µM, compound concentration 10 uM, replicate 1
[12] = 48 h, 10 µM, compound concentration 10 uM, replicate 2

CN(C)C(=O)Cn1cc(-c2ccc(-c3cncc4ccccc34)cc2)cn1
Population Apoptotic (%) [1]: 68%
Population Fragmented Nuclei (%) [1]: 22%
Population Healthy Nuclei (%) [1]: 68%
Population Hoechst High Intensity Objects (%) [1]: 3%
Population Membrane Permeable-Phenotype (%) [1]: 8%
Population Mitochondria Different-Phenotype (%) [1]: 4%
Population Mitotic Cells (%) [1]: 31%
Population Normal (%) [1]: 96%
Population Pyknosed Nuclei (%) [1]: 9%
Population Tubulin-Different-Phenotype (%) [1]: 5%
Total Cell Count [1]: 240
Population Apoptotic (%) [2]: 69%
Population Fragmented Nuclei (%) [2]: 18%
Population Healthy Nuclei (%) [2]: 69%
Population Hoechst High Intensity Objects (%) [2]: 0%
Population Membrane Permeable-Phenotype (%) [2]: 6%
Population Mitochondria Different-Phenotype (%) [2]: 2%
Population Mitotic Cells (%) [2]: 30%
Population Normal (%) [2]: 99%
Population Pyknosed Nuclei (%) [2]: 11%
Population Tubulin-Different-Phenotype (%) [2]: 3%
Total Cell Count [2]: 110
Population Apoptotic (%) [3]: 66%
Population Fragmented Nuclei (%) [3]: 21%
Population Healthy Nuclei (%) [3]: 67%
Population Hoechst High Intensity Objects (%) [3]: 5%
Population Membrane Permeable-Phenotype (%) [3]: 20%
Population Mitochondria Different-Phenotype (%) [3]: 12%
Population Mitotic Cells (%) [3]: 33%
Population Normal (%) [3]: 94%
Population Pyknosed Nuclei (%) [3]: 10%
Population Tubulin-Different-Phenotype (%) [3]: 14%
Total Cell Count [3]: 205
Population Apoptotic (%) [4]: 100%
Population Fragmented Nuclei (%) [4]: 18%
Population Healthy Nuclei (%) [4]: 75%
Population Hoechst High Intensity Objects (%) [4]: 3%
Population Membrane Permeable-Phenotype (%) [4]: 22%
Population Mitochondria Different-Phenotype (%) [4]: 19%
Population Mitotic Cells (%) [4]: 0%
Population Normal (%) [4]: 96%
Population Pyknosed Nuclei (%) [4]: 5%
Population Tubulin-Different-Phenotype (%) [4]: 23%
Total Cell Count [4]: 98
Population Apoptotic (%) [5]: 100%
Population Fragmented Nuclei (%) [5]: 21%
Population Healthy Nuclei (%) [5]: 69%
Population Hoechst High Intensity Objects (%) [5]: 3%
Population Membrane Permeable-Phenotype (%) [5]: 5%
Population Mitochondria Different-Phenotype (%) [5]: 2%
Population Mitotic Cells (%) [5]: 0%
Population Normal (%) [5]: 96%
Population Pyknosed Nuclei (%) [5]: 8%
Population Tubulin-Different-Phenotype (%) [5]: 4%
Total Cell Count [5]: 278
Population Apoptotic (%) [6]: 90%
Population Fragmented Nuclei (%) [6]: 15%
Population Healthy Nuclei (%) [6]: 76%
Population Hoechst High Intensity Objects (%) [6]: 1%
Population Membrane Permeable-Phenotype (%) [6]: 8%
Population Mitochondria Different-Phenotype (%) [6]: 6%
Population Mitotic Cells (%) [6]: 9%
Population Normal (%) [6]: 98%
Total Cell Count [6]: 127
Population Apoptotic (%) [7]: 54%
Population Fragmented Nuclei (%) [7]: 25%
Population Healthy Nuclei (%) [7]: 64%
Population Hoechst High Intensity Objects (%) [7]: 3%
Population Membrane Permeable-Phenotype (%) [7]: 19%
Population Mitochondria Different-Phenotype (%) [7]: 9%
Population Mitotic Cells (%) [7]: 45%
Population Normal (%) [7]: 96%
Population Pyknosed Nuclei (%) [7]: 9%
Population Tubulin-Different-Phenotype (%) [7]: 10%
Total Cell Count [7]: 244
Population Apoptotic (%) [8]: 80%
Population Fragmented Nuclei (%) [8]: 11%
Population Healthy Nuclei (%) [8]: 84%
Population Hoechst High Intensity Objects (%) [8]: 2%
Population Membrane Permeable-Phenotype (%) [8]: 16%
Population Mitochondria Different-Phenotype (%) [8]: 15%
Population Mitotic Cells (%) [8]: 20%
Population Normal (%) [8]: 97%
Population Pyknosed Nuclei (%) [8]: 4%
Population Tubulin-Different-Phenotype (%) [8]: 14%
Total Cell Count [8]: 110
Population Apoptotic (%) [9]: 87%
Population Fragmented Nuclei (%) [9]: 18%
Population Healthy Nuclei (%) [9]: 69%
Population Hoechst High Intensity Objects (%) [9]: 2%
Population Membrane Permeable-Phenotype (%) [9]: 6%
Population Mitochondria Different-Phenotype (%) [9]: 3%
Population Mitotic Cells (%) [9]: 12%
Population Normal (%) [9]: 97%
Population Pyknosed Nuclei (%) [9]: 12%
Population Tubulin-Different-Phenotype (%) [9]: 4%
Total Cell Count [9]: 333
Population Apoptotic (%) [10]: 88%
Population Fragmented Nuclei (%) [10]: 20%
Population Healthy Nuclei (%) [10]: 67%
Population Hoechst High Intensity Objects (%) [10]: 3%
Population Membrane Permeable-Phenotype (%) [10]: 12%
Population Mitochondria Different-Phenotype (%) [10]: 9%
Population Mitotic Cells (%) [10]: 11%
Population Normal (%) [10]: 96%
Population Pyknosed Nuclei (%) [10]: 11%
Population Tubulin-Different-Phenotype (%) [10]: 9%
Total Cell Count [10]: 163
Population Apoptotic (%) [11]: 74%
Population Fragmented Nuclei (%) [11]: 22%
Population Healthy Nuclei (%) [11]: 62%
Population Hoechst High Intensity Objects (%) [11]: 2%
Population Membrane Permeable-Phenotype (%) [11]: 15%
Population Mitochondria Different-Phenotype (%) [11]: 8%
Population Mitotic Cells (%) [11]: 25%
Population Normal (%) [11]: 97%
Population Pyknosed Nuclei (%) [11]: 14%
Population Tubulin-Different-Phenotype (%) [11]: 8%
Total Cell Count [11]: 302
Population Apoptotic (%) [12]: 92%
Population Fragmented Nuclei (%) [12]: 21%
Population Healthy Nuclei (%) [12]: 68%
Population Membrane Permeable-Phenotype (%) [12]: 20%
Population Mitochondria Different-Phenotype (%) [12]: 14%
Population Mitotic Cells (%) [12]: 7%
Population Pyknosed Nuclei (%) [12]: 9%
Population Tubulin-Different-Phenotype (%) [12]: 16%
Total Cell Count [12]: 149
